Values after ≈ are worked out from the molar mass of the structure shown.
Experiments:
Salmonella typhimurium [1] = experiment: (§1) Minimum inhibitory concentration was measured against Salmonella Typhimurium ATCC 14028; format: functional
Method in brief: (§2)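 Agar dilution and microtiter broth dilution, with incubation in Mueller-Hinton medium; MIC expressed in mg/L.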

Pseudomonas aeruginosa = experiment: Minimum inhibitory concentration was measured against Pseudomonas aeruginosa ATCC 27853; format: functional; method in brief: as §2
Escherichia coli [2] = experiment: Minimum inhibitory concentration was measured against Escherichia coli 73110901 producing AAC-(6')-I) modifying enzyme; format: functional; method in brief: as §2
Serratia marcescens [3] = experiment: Minimum inhibitory concentration was measured against Serratia marcescens S69.; format: functional; method in brief: as §2
Bacillus subtilis = experiment: Minimum inhibitory concentration was measured against Bacillus subtilis ATCC 6633.; format: functional; method in brief: as §2
Escherichia coli [4] = experiment: Minimum inhibitory concentration was measured against Escherichia coli 00000589 producing APH-(3'') modifying enzyme; format: functional
Method in brief: (§3)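 MICs were determined by agar dilution and by microtiter (broth) dilution in Mueller-Hinton medium against strains producing defined aminoglycoside-modifying enzymes. Values are reported in mg/L.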

Klebsiella pneumoniae [5] = experiment: (§4) Minimum inhibitory concentration was measured against Klebsiella pneumoniae 7608271 producing AAC-(3)-II modifying enzyme; format: functional; method in brief: as §2
Klebsiella pneumoniae [6] = experiment: Minimum inhibitory concentration was measured against Klebsiella pneumoniae 00GT3020 producing AAD-(2'')-modifying enzyme; format: functional; method in brief: as §3
Providencia stuartii [7] = experiment: Minimum inhibitory concentration was measured against Providencia stuartii 75082808 producing AAC-(2'') modifying enzyme; format: functional; method in brief: as §2
Escherichia coli [8] = experiment: Minimum inhibitory concentration was measured against Escherichia coli 76070703 producing AAC-(3)-I modifying enzyme; format: functional; method in brief: as §3
Escherichia coli [9] = experiment: Minimum inhibitory concentration was measured against Escherichia coli ATCC 25992.; format: functional; method in brief: as §2
Enterobacter cloacae = experiment: Minimum inhibitory concentration was measured against Enterobacter cloacae ATCC 23355; format: functional; method in brief: as §2
Serratia marcescens [10] = experiment: Minimum inhibitory concentration was measured against Serratia marcescens 75012711 producing AAD-(2'')+AAC(6'') modifying enzyme; format: functional; method in brief: as §2
Escherichia coli [11] = experiment: Minimum inhibitory concentration was measured against Escherichia coli 71120101 producing AAD-(4')) modifying enzyme; format: functional; method in brief: as §3
Escherichia coli [12] = experiment: Minimum inhibitory concentration was measured against Escherichia coli 72091801 producing AAC-(3)-I modifying enzyme; format: functional; method in brief: as §3
Escherichia coli [13] = experiment: Minimum inhibitory concentration was measured against Escherichia coli OLA 290R5 producing AAD-(2'')-modifying enzyme; format: functional; method in brief: as §3
Serratia marcescens [14] = experiment: Minimum inhibitory concentration was measured against Serratia marcescens S20.; format: functional; method in brief: as §2
[15] = tested on: Staphylococcus epidermidis; experiment: Minimum inhibitory concentration was measured against Staphylococcus epidermidis ATCC 12228.; format: functional; method in brief: as §2
Escherichia coli [16] = experiment: Minimum inhibitory concentration was measured against Escherichia coli 001574-1 producing APH-(3'') modifying enzyme; format: functional; method in brief: as §3
Klebsiella pneumoniae [17] = experiment: Minimum inhibitory concentration was measured against Klebsiella pneumoniae ATCC 13883; format: functional; method in brief: as §2
Serratia marcescens [18] = experiment: Minimum inhibitory concentration was measured against Serratia marcescens ATCC 8100; format: functional; method in brief: as §2
Staphylococcus aureus [19] = experiment: Minimum inhibitory concentration was measured against Staphylococcus aureus ATCC 25923; format: functional; method in brief: as §2
Providencia stuartii [20] = experiment: Minimum inhibitory concentration was measured against Providencia stuartii 72052305 producing AAC-(2'') modifying enzyme; format: functional; method in brief: as §2
Klebsiella pneumoniae [21] = experiment: Minimum inhibitory concentration was measured against Klebsiella pneumoniae 75012101 producing AAD-(2'')-modifying enzyme; format: functional; method in brief: as §2
Staphylococcus aureus [22] = experiment: Minimum inhibitory concentration was measured against Staphylococcus aureus 76080401 producing AAD-(4')) modifying enzyme; format: functional; method in brief: as §2
Escherichia coli [23] = experiment: Minimum inhibitory concentration was measured against Escherichia coli 0000JR66 producing AAD-(2'')-modifying enzyme; format: functional; method in brief: as §2
Serratia marcescens [24] = experiment: microbe, parasite or virus in culture
Klebsiella pneumoniae [25] = experiment: as §4; format: functional; method in brief: as §2; remark: listed apart in the source
Klebsiella pneumoniae [26] = experiment: Minimum inhibitory concentration was measured against Klebsiella pneumoniae 760070702 producing AAC-(3)-I modifying enzyme; format: functional; method in brief: as §2
Providencia stuartii [27] = experiment: Minimum inhibitory concentration was measured against Providencia stuartii 00000164 producing AAC-(2'') modifying enzyme; format: functional; method in brief: as §2
Salmonella typhimurium [28] = experiment: as §1; format: functional, salmonella typhimurium a; details: Salmonella enterica; method in brief: as §2
[29] = in the assay text read “AAC-(2')” for “AAC-(2'')”

Compound	MIC (Pseudomonas aeruginosa)	MIC (Escherichia coli [2])	MIC (Serratia marcescens [3])	MIC (Bacillus subtilis)	MIC (Escherichia coli [4])	MIC (Klebsiella pneumoniae [6])	MIC (Escherichia coli [8])	MIC (Escherichia coli [9])	MIC (Enterobacter cloacae)	MIC (Serratia marcescens [10])	MIC (Escherichia coli [11])	MIC (Escherichia coli [12])	MIC (Escherichia coli [13])	MIC (Serratia marcescens [14])	MIC [15]	MIC (Escherichia coli [16])	MIC (Klebsiella pneumoniae [17])	MIC (Serratia marcescens [18])	MIC (Staphylococcus aureus [19])	MIC (Salmonella typhimurium [1]; Salmonella enterica)	other results
GENTAMICIN	1 µg/mL	4 µg/mL	128 µg/mL	1 µg/mL	2 µg/mL	32 µg/mL	128 µg/mL	1 µg/mL	1 µg/mL	32 µg/mL	2 µg/mL	2 µg/mL	64 µg/mL	128 µg/mL	1 µg/mL	1 µg/mL	1 µg/mL	1 µg/mL	1 µg/mL	–	MIC (Salmonella typhimurium [1]; Salmonella enterica subsp. enterica serovar Typhimurium): 1 µg/mL; MIC (Klebsiella pneumoniae [5]): 256 µg/mL; MIC (Providencia stuartii [7]; pseudomonas stuartii): 64 µg/mL
NCC1OC(OC2C(N)CC(N)(CO)C(OC3OC(CO)C(O)C(N)C3O)C2O)C(N)C(O)C1O (stereo unspecified)	> 128 µg/mL	> 128 µg/mL	> 64 µg/mL	0.5 µg/mL (≈ 0.974 µM)	> 128 µg/mL	> 128 µg/mL	–	0.5 µg/mL (≈ 0.974 µM)	0.25 µg/mL (≈ 0.487 µM)	> 128 µg/mL	> 128 µg/mL	> 128 µg/mL	8 µg/mL (≈ 15.6 µM)	> 64 µg/mL	0.25 µg/mL (≈ 0.487 µM)	4 µg/mL (≈ 7.79 µM)	0.25 µg/mL (≈ 0.487 µM)	1 µg/mL (≈ 1.95 µM)	0.25 µg/mL (≈ 0.487 µM)	1 µg/mL (≈ 1.95 µM)	MIC (Providencia stuartii [20]): 16 µg/mL (≈ 31.2 µM); MIC (Klebsiella pneumoniae [21]): 4 µg/mL (≈ 7.79 µM); MIC (Staphylococcus aureus [22]): > 128 µg/mL; MIC (Escherichia coli [23]): > 128 µg/mL; MIC (Serratia marcescens [24]): 4 µg/mL (≈ 7.79 µM); MIC (Klebsiella pneumoniae [25]): > 128 µg/mL; MIC (Klebsiella pneumoniae [26]): 1 µg/mL (≈ 1.95 µM); MIC (Providencia stuartii [27]): > 128 µg/mL
CC(=O)NCC1OC(OC2C(O)C(OC3OC(CN)C(O)C(O)C3N)C(N)CC2(N)CO)C(O)C(N)C1O (stereo unspecified)	> 128 µg/mL	–	> 64 µg/mL	8 µg/mL (≈ 14.4 µM)	–	–	–	4 µg/mL (≈ 7.21 µM)	0.25 µg/mL (≈ 0.451 µM)	–	–	–	–	> 64 µg/mL	1 µg/mL (≈ 1.8 µM)	–	2 µg/mL (≈ 3.61 µM)	16 µg/mL (≈ 28.8 µM)	1 µg/mL (≈ 1.8 µM)	–	MIC (Salmonella typhimurium [28]): 8 µg/mL (≈ 14.4 µM)
NC[C@H]1O[C@H](O[C@H]2[C@H](O)[C@@H](O[C@H]3O[C@H](CO)[C@@H](O)[C@H](N)[C@H]3O)[C@H](N)C[C@@H]2N)[C@H](N)[C@@H](O)[C@@H]1O [BEKANAMYCIN]	> 128 µg/mL	–	> 64 µg/mL	0.5 µg/mL (≈ 1.03 µM)	–	–	–	1 µg/mL (≈ 2.07 µM)	0.25 µg/mL (≈ 0.517 µM)	–	–	–	–	> 64 µg/mL	0.25 µg/mL (≈ 0.517 µM)	–	0.25 µg/mL (≈ 0.517 µM)	1 µg/mL (≈ 2.07 µM)	0.5 µg/mL (≈ 1.03 µM)	1 µg/mL (≈ 2.07 µM)	–
NCC[C@H](O)C(=O)N[C@@H]1C[C@H](N)[C@@H](O[C@H]2O[C@H](CN)[C@@H](O)[C@H](O)[C@H]2O)[C@H](O)[C@H]1O[C@H]1O[C@H](CO)[C@@H](O)[C@H](N)[C@H]1O [AMIKACIN]	–	256 µg/mL (≈ 437 µM)	2 µg/mL (≈ 3.42 µM)	–	8 µg/mL (≈ 13.7 µM)	2 µg/mL (≈ 3.42 µM)	4 µg/mL (≈ 6.83 µM)	4 µg/mL (≈ 6.83 µM)	1 µg/mL (≈ 1.71 µM)	2 µg/mL (≈ 3.42 µM)	4 µg/mL (≈ 6.83 µM)	8 µg/mL (≈ 13.7 µM)	2 µg/mL (≈ 3.42 µM)	8 µg/mL (≈ 13.7 µM)	–	2 µg/mL (≈ 3.42 µM)	–	–	1 µg/mL (≈ 1.71 µM)	–	MIC (Providencia stuartii [20]): 1 µg/mL (≈ 1.71 µM); MIC (Providencia stuartii [7]; [29]): 16 µg/mL (≈ 27.3 µM); MIC (Serratia marcescens [24]): 1 µg/mL (≈ 1.71 µM); MIC (Providencia stuartii [27]): 16 µg/mL (≈ 27.3 µM)
NCC1OC(OC2C(N)CC(N)(CO)C(OC3OC(CCl)C(O)C(N)C3O)C2O)C(N)C(O)C1O (stereo unspecified)	> 128 µg/mL	128 µg/mL (≈ 241 µM)	> 64 µg/mL	1 µg/mL (≈ 1.88 µM)	> 128 µg/mL	> 256 µg/mL	–	1 µg/mL (≈ 1.88 µM)	0.25 µg/mL (≈ 0.47 µM)	> 256 µg/mL	128 µg/mL (≈ 241 µM)	> 256 µg/mL	8 µg/mL (≈ 15 µM)	> 64 µg/mL	0.5 µg/mL (≈ 0.94 µM)	2 µg/mL (≈ 3.76 µM)	0.5 µg/mL (≈ 0.94 µM)	2 µg/mL (≈ 3.76 µM)	0.5 µg/mL (≈ 0.94 µM)	2 µg/mL (≈ 3.76 µM)	MIC (Providencia stuartii [20]): 32 µg/mL (≈ 60.2 µM); MIC (Klebsiella pneumoniae [21]): 16 µg/mL (≈ 30.1 µM); MIC (Staphylococcus aureus [22]): 256 µg/mL (≈ 481 µM); MIC (Escherichia coli [23]): > 256 µg/mL; MIC (Serratia marcescens [24]): 8 µg/mL (≈ 15 µM); MIC (Klebsiella pneumoniae [25]): > 256 µg/mL; MIC (Klebsiella pneumoniae [26]): 1 µg/mL (≈ 1.88 µM); MIC (Providencia stuartii [27]): 256 µg/mL (≈ 481 µM)
CNC1C(O)C(OC2C(O)C(OC3OC([C@@H](C)N)CCC3N)C(N)CC2(N)CO)OCC1(C)O (stereo partly specified)	–	8 µg/mL (≈ 16.2 µM)	–	–	–	–	2 µg/mL (≈ 4.05 µM)	–	–	2 µg/mL (≈ 4.05 µM)	–	–	–	–	–	–	–	–	–	–	MIC (Klebsiella pneumoniae [21]): 2 µg/mL (≈ 4.05 µM); MIC (Staphylococcus aureus [22]): 0.5 µg/mL (≈ 1.01 µM); MIC (Escherichia coli [23]): 8 µg/mL (≈ 16.2 µM); MIC (Providencia stuartii [7]; [29]): 8 µg/mL (≈ 16.2 µM); MIC (Klebsiella pneumoniae [25]): 1 µg/mL (≈ 2.03 µM); MIC (Klebsiella pneumoniae [26]): 1 µg/mL (≈ 2.03 µM)
[N-]=[N+]=NCC1OC(OC2C(O)C(OC3OC(CN)C(O)C(O)C3N)C(N)CC2(N)CO)C(O)C(N)C1O (stereo unspecified)	> 128 µg/mL	–	> 64 µg/mL	2 µg/mL (≈ 3.71 µM)	–	–	–	1 µg/mL (≈ 1.86 µM)	0.25 µg/mL (≈ 0.464 µM)	–	–	–	–	> 64 µg/mL	1 µg/mL (≈ 1.86 µM)	–	0.5 µg/mL (≈ 0.928 µM)	2 µg/mL (≈ 3.71 µM)	0.5 µg/mL (≈ 0.928 µM)	–	MIC (Salmonella typhimurium [28]): 1 µg/mL (≈ 1.86 µM)

Source: ChEMBL document CHEMBL1125677, “New derivatives of kanamycin B obtained by combined modifications in positions 1 and 6". Synthesis, microbiological properties, and in vitro and computer-aided toxicological evaluation” (J Med Chem, 1991)
